CD11b adhes enh = increases human CD11b/CD18 adhesion to fibrinogen; P05107+P11215; K562 CD11b/CD18 adhesion to fibrinogen, ATPlite luminescence; hit rate 0.07% among 93,000; activation, % at 10 µM;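 active means 10 µM primary screen giving 50% or more activity, confirmed by 40% or more on retest at that dose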
Target sequence (P05107 whole entry, looked up, other chains not shown): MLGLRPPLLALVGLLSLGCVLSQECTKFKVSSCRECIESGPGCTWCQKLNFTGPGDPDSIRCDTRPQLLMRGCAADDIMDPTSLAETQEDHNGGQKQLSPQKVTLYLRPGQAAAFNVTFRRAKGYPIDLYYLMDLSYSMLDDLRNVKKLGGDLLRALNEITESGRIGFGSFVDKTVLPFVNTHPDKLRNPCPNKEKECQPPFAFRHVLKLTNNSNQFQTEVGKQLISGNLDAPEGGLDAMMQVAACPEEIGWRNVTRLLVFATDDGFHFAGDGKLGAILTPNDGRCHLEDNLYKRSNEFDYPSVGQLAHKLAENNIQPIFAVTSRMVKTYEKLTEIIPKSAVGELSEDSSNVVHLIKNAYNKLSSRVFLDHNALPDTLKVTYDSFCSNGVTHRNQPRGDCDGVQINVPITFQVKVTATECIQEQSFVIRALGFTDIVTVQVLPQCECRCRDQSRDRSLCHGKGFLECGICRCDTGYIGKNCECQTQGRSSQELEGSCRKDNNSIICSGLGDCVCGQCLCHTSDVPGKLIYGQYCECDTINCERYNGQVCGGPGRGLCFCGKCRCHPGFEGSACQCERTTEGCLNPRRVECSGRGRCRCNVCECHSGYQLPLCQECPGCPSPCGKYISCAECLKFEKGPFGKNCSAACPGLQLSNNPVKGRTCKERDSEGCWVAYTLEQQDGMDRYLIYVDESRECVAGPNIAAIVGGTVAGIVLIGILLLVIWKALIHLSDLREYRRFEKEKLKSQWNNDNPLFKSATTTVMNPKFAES
sEH inhibitor = soluble epoxide hydrolase (human) inhibition. AID 707. recombinant human sEH enzymatic activity assay. P34913. hit rate 0.34% among 91,000. inhibition, % at 2 µM; in the data active means inhibition above about 80%
sEH activator = activators of human soluble epoxide hydrolase. hit rate 0.04% among 91,000. AID 717. purified human sEH enzymatic activity, activator screen. activation, % at 2 µM. P34913; in the data active means activation above about 37%
Smad3 inh = inhibitors of human Smad3 transcription factor binding; P84022; TR-FRET Smad3/Dy647-FoxH1 peptide binding, europium anti-His; inhibition, % at 25 µM; hit rate 0.29% among 88,000; AID 630;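 active means compounds that reduce the energy-transfer binding signal between the protein and its labelled peptide by more than half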
HIV Rev-RRE inh = HIV Rev-RRE protein-RNA interaction inhibition; P05866; Rev peptide-RRE RNA binding, FRET; inhibition, % at 8 µM; hit rate 0.79% among 97,000;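 active means inhibition above the screen-wide mean plus 3 SD, cut at about 35% in these data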
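System: Cy5-labelled duplex RRE RNA binding fluorescein-labelled HIV Rev peptide; Signal: fluorescein-to-Cy5 FRET, 480 nm excitation; Also added: labelled Rev peptide; Compound: one concentration, 8 µM nominal; Buffer or medium: HEPES pH 7.5 salt buffer with EDTA; Read-out: % inhibition of FRET ratio versus controls; Schedule: 5 min preincubation and 15 min binding, 25 °C.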
CD11b adhes inh = blocks human CD11b/CD18 adhesion to fibrinogen; hit rate 0.54% among 93,000; inhibition, % at 10 µM; AID 1497; P05107+P11215; K562 CD11b/CD18 adhesion to fibrinogen, ATPlite luminescence; Mn2+ added to activate the integrin;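 active means primary inhibition of 50% or more at 10 µM, then 40% or more on retest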
Numbers stand for hits; n = inactive; x = no result shown; [ ] = another dose, or the depositor's remark. Sampled rows, rich in hits. Any-hit rate of the full collection: about 1.6%.

SMILES	CD11b adhes enh	sEH inhibitor	sEH activator	Smad3 inh	HIV Rev-RRE inh	CD11b adhes inh
O=C(Nc1cc(C(F)(F)F)ccc1Cl)C(Sc1nnc(-c2cccs2)o1)c1ccccc1 (configuration not stated)	n	x	x	x	x	100
COc1ccc(CNC(=O)/C=C/c2cc3c(cc2Br)OCO3)cc1	n	86	n	x	n	n
Cn1nc(-c2ccccc2)c(C(=O)Nc2ccc(Cl)cc2)c1Cl	x	n	n	x	n	x
Cc1cc2nc3[nH]c4c(Cl)cc(Cl)cc4c3nc2cc1C	x	x	x	n	x	x
N/N=C1/CC(=O)NC(=O)N1	x	x	x	n	x	x
CCCC(C)NC(=O)c1ccc(OCc2ccc(Cl)cc2)c(OC)c1 (configuration not stated)	n	x	x	x	x	n
CCc1ccc2[nH]c(=O)c(CN(Cc3ccco3)S(=O)(=O)c3ccc4c(c3)OCCO4)cc2c1	n	n	39	n	n	n
C=CCn1c(N)c(C(=O)NCc2ccco2)sc1=S	n	n	n	n	n	n
COc1cccc(/C=N/NC(=O)c2nc(-c3ccccc3)cc(-c3ccccc3)n2)c1O	n	x	x	x	x	n
O=C(Nc1ccc(Cl)cc1C(F)(F)F)C(Sc1nnc(-c2cccs2)o1)c1ccccc1 (configuration not stated)	n	x	x	x	x	n
O=C(NC1CCCCCCC1)C1CCN(S(=O)(=O)N2CCC3(CC2)OCCO3)CC1	x	88	n	n	n	x
COc1ccc(/C(O)=C/c2nc3ccccc3n(-c3ccccc3)c2=O)cc1	n	n	n	n	78	n
CCCCCCc1cc2cc(-c3nnc(-c4cc(OC)c(OC)c(OC)c4)o3)c(=O)oc2cc1O	x	n	n	n	134.9[fluorescence artefact?]	x
COc1ccccc1OCc1ccc(C(=O)N2N=C(C(F)F)CC2(O)C(F)F)o1 (configuration not stated)	n	n	n	x	n	82
O=C1c2ccccc2-c2onc3ccc(Oc4ccccc4)c1c23	x	n	n	n	64	x
COc1ccc(NC(=O)CSc2nc3c(c(-c4cccs4)c2C#N)CN(C)CC3)cc1OC	x	n	n	x	63	x
O=C(CCCN1C(=O)c2ccccc2C1=O)Nc1ccc(S(=O)(=O)N2CCOCC2)cc1	n	n	n	n	n	n
Nc1nc(N)c2sc3nc(C(F)(F)F)cc(C(F)(F)F)c3c2n1	x	n	n	n	37	x
CCOC(=O)c1cn(-c2ccc(F)c(F)c2F)c2c(F)c(F)c(F)cc2c1=O	n	n	n	x	n	n
CC(C)OCCCn1c(=NC(=O)c2ccncc2)c(C#N)cc2c(=O)n3ccccc3nc21	n	n	n	n	n	n
CN(C)CCC[C@@H]1c2ccccc2Oc2ccc(C(F)(F)F)cc21	x	x	x	n	x	x
CCN1CCN(C(=O)C2CCN(Cc3nc(-c4ccc(Cl)cc4)oc3C)CC2)CC1	x	x	x	n	x	x
NC(N)=NC(N)=Nc1ccccc1 (tested in a mixture with another compound)	x	x	x	60	x	x
O=C(NCc1ccco1)c1sc(=S)n2c1[nH]c(=O)c1ccccc12	n	n	n	n	n	96.4
N#CC1=C(N)NC(SCc2ccc(F)cc2)=C(C#N)C12CCCCC2	n	n	n	n	n	77
SMILES	CD11b adhes enh	sEH inhibitor	sEH activator	Smad3 inh	HIV Rev-RRE inh	CD11b adhes inh
O=C1CC(/C=C/c2ccco2)=Nc2ccccc2N1	n	n	n	n	41	n
O=C1NC(=S)N/C1=C/c1ccc(-c2c(Br)cc([N+](=O)[O-])cc2Br)o1	n	n	n	x	38	n
COc1ccc(C/C(O)=C(\C#N)c2nc3ccccc3s2)cc1	n	n	n	n	n	104
CCOc1ccc2[nH]c(=O)c(CN(Cc3nnnn3Cc3ccco3)C3CCCCC3)cc2c1	n	n	n	n	60	n
C[C@H]1CC(C)(C)C[C@@](OCCN2CCCCC2)(c2ccccc2)C1	x	x	x	n	x	x
O=C(NC1CCCCC1)NC1CC2CCC(C1)N2Cc1nnnn1Cc1ccc2c(c1)OCO2 (configuration not stated)	x	95	n	n	n	x
C[N+](C)(C)/N=C/c1ccc(O)c(O)c1	x	x	x	n	x	x
CCCc1[nH]nc2c1C(c1ccc(OCCN3CCOCC3)c(OC)c1)C(C#N)=C(N)O2 (configuration not stated)	n	x	x	n	x	n
CCCCCCc1cc2cc(-c3nnc(-c4ccccc4OC)o3)c(=O)oc2cc1O	n	n	n	n	143.1[fluorescence artefact?]	n
Nc1nc(-c2cc(-c3cccc4ccccc34)nc(N)n2)cc(-c2cccc3ccccc23)n1	x	x	x	n	x	x
COc1cc(C2C3CN(C)CC=C3C(C#N)=C(N)C2(C#N)C#N)ccc1OC(C)C (configuration not stated)	n	x	x	n	x	n
O=C(Nc1ccncc1)c1ccc2c(c1)C(=O)N(C1CCCCC1)C2=O	n	n	n	n	n	86
C/C(N[O-])=C(\C)[N+]([O-])=[Cu].C/C(N[O-])=C(\C)[N+]([O-])=[Cu].CC(=N\[O-])/C(C)=N/[O-].CC(=N\[O-])/C(C)=N/[O-]	x	x	x	n	x	x
CCOC(=O)c1ccc(NC(=O)c2ccc(C)c(S(=O)(=O)N3CCOCC3)c2)cc1	n	n	n	n	n	84
CCN(CCNC(=O)C1CCN(Cc2nc(-c3ccc(Cl)cc3)oc2C)CC1)c1ccccc1	n	83.7	n	n	n	n
CCN(CC)COC(=S)S	x	x	x	n	x	x
CCOc1cc(S(=O)(=O)NCc2ccco2)c(OCC)cc1-n1cnnn1	n	n	n	n	n	n
COc1ccc(C2C(C#N)=C(N)OC(C(C)(C)C)=C2C#N)cc1OC (configuration not stated)	n	x	x	n	n	n
CCC(=O)NNc1ncnc2ccccc12	n	x	x	x	x	n
Clc1cccc(Cl)c1C(Nc1nncs1)Nc1nncs1	x	x	x	n	x	x
COc1cc(N2CCCC2)c(OC)cc1/C=c1/sc2nc3ccccc3n2c1=O	n	x	x	n	133[fluorescence artefact?]	n
Cc1ccc(Cl)cc1N1CCN(C(=O)c2cc3c(=O)n(C)c4ccccc4c3n2C)CC1	n	x	x	n	n	86
CC1=C(C)C(=O)N(c2ccccn2)C1=O	n	n	n	n	n	n
COc1ccc(C2C(C#N)=C(N)SC(N)=C2C#N)cc1OC	n	n	n	n	110[fluorescence artefact?]	n
CCN(CC)c1ccc2c(c1)oc(=O)c1c(Cl)cc(=O)oc12	n	n	n	n	129[fluorescence artefact?]	n
SMILES	CD11b adhes enh	sEH inhibitor	sEH activator	Smad3 inh	HIV Rev-RRE inh	CD11b adhes inh
COC(=O)c1cc2c(=O)n3ccccc3nc2n(Cc2cccnc2)c1=N	x	n	n	n	n	x
O=C(O)[C@@H]1[C@H]2O[C@H]([C@@H](Br)[C@H]2Br)[C@@H]1C(=O)O	x	x	x	n	x	x
COc1ccc(-c2nnc(-c3cc4ccccc4oc3=O)o2)cc1	x	n	n	n	n	x
C/C(=N\NC1=NCCN1)c1cn(C2=NCCN2)nc1C	x	x	x	93	x	x
CCOC(=O)c1ccc(NC(=O)c2cccc(S(=O)(=O)N3CCOCC3)c2)cc1	n	x	x	n	n	n
CCC1C2CN(C(C)=O)CC=C2C(C#N)=C(N)C1(C#N)C#N (configuration not stated)	n	n	n	n	n	n

Screening data deposited in PubChem BioAssay by several laboratories.
